Test [1] deals with Plasmodium falciparum. Briefly: In vitro antimalarial activity against chloroquine-sensitive Plasmodium falciparum NF 54. The class given is functional, organism-based. A digest of the protocol: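 In vitro test run in quadruplicate for each set, with the value taken from a fitted dose–response curve. Artemisinin was run as a concurrent control (n = 10).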
Test [2] deals with Mus musculus. Put plainly: In vivo antimalarial activity in mice (Mus musculus) infected with Plasmodium berghei NY malaria parasite after oral administration determined as parasite suppression at 10 mg/kg. In kind it is functional. A digest of the protocol: (§1)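 Mice infected with P. berghei NY were given drug intravenously or orally (per line) daily for 4 days, following a published protocol. The work was run as two separate groups of experiments, each with its own reference drugs.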

Test [3] relates to Mus musculus. Put plainly: In vivo antimalarial activity in mice (Mus musculus) infected with Plasmodium berghei NY malaria parasite after oral administration for 4 days. The class given is functional. The following applies: 96 h. A digest of the protocol:
as §1

In test [4] the test system is Mus musculus. Briefly: In vivo antimalarial activity in mice (Mus musculus) infected with Plasmodium berghei NY malaria parasite after intravenous administration for 4 days. The class given is functional. The following applies: 96 h. The gist of the method: as §1
The test system of test [5] is Mus musculus. Put plainly: In vivo antimalarial activity in mice (Mus musculus) infected with Plasmodium berghei NY malaria parasite after intravenous administration determined as parasite suppression at 10 mg/kg. The class given is functional. The gist of the method:
as §1

The test system of test [6] is Mus musculus. Put plainly: In vivo antimalarial activity in mice (Mus musculus) infected with Plasmodium berghei NY malaria parasite after intravenous administration determined as parasite suppression at 10 mg/kg (Experiment 2). The class given is functional. A digest of the protocol: as §1
Test [7] relates to Mus musculus. Put plainly: In vivo antimalarial activity in mice (Mus musculus) infected with Plasmodium berghei NY malaria parasite after intravenous administration determined as parasite suppression at 10 mg/kg (Experiment 1). In kind it is functional. A digest of the protocol:
as §1

In test [8] the test system is Mus musculus. Put plainly: In vivo antimalarial activity in mice (Mus musculus) infected with Plasmodium berghei NY malaria parasite after intravenous administration for 4 days (Experiment 2). In kind it is functional. The following applies: 96 h. The gist of the method: as §1
The subject of test [9] is Mus musculus. Briefly: In vivo antimalarial activity in mice (Mus musculus) infected with Plasmodium berghei NY malaria parasite after intravenous administration for 4 days (Experiment 1). In kind it is functional. The following applies: 96 h. A digest of the protocol: as §1
For test [10], the system named is Mus musculus. Briefly: In vivo antimalarial activity in mice (Mus musculus) infected with Plasmodium berghei NY malaria parasite after oral administration for 4 days (Experiment 2). The class given is functional. The following applies: 96 h. A digest of the protocol:
(§2)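 P. berghei NY-infected mice given the compound orally once daily for 4 days, following a previously published protocol. Two separate groups of experiments were run, each with its own concurrent reference drugs.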

Test [11] deals with Mus musculus. Briefly: In vivo antimalarial activity in mice (Mus musculus) infected with Plasmodium berghei NY malaria parasite after oral administration for 4 days (Experiment 1). In kind it is functional. The following applies: 96 h. The gist of the method:
as §2

The test system of test [12] is Mus musculus. Briefly: In vivo antimalarial activity in mice (Mus musculus) infected with Plasmodium berghei NY malaria parasite after oral administration determined as parasite suppression at 10 mg/kg (Experiment 2). The class given is functional. A digest of the protocol: (§3)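 P. berghei NY-infected mice dosed orally at 10 mg/kg body weight, following a previously published protocol. Read-out is % suppression of parasite growth. Two separate groups of experiments were run, each with its own concurrent reference drugs.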

Test [13] relates to Mus musculus. Briefly: In vivo antimalarial activity in mice (Mus musculus) infected with Plasmodium berghei NY malaria parasite after oral administration determined as parasite suppression at 10 mg/kg (Experiment 1). The class given is functional. The gist of the method: as §3

A word on the IC50: it is the concentration that inhibits the measured activity by half. Low values mean inhibition by little substance, high ones a need for much substance. Consider `C[C@@H]1CC[C@H]2[C@@H](C)C(CC(=O)CC3OC4O[C@]5(C)CC[C@H]6[C@H](C)CC[C@@H]([C@H]3C)C46OO5)OC3O[C@]4(C)CCC1C32OO4` (stereo partly specified), for which the IC50 in test [1] was 0.91 nM.

Regarding `C=C(CC1OC2O[C@]3(C)CCC4[C@H](C)CC[C@@H]([C@H]1C)C24OO3)CC1OC2O[C@]3(C)CC[C@H]4[C@H](C)CC[C@@H]([C@H]1C)C24OO3` (stereo partly specified), in test [1], the IC50 came out at 24 nM.

As for `C[C@@H]1CC[C@H]2[C@@H](C)C(CC3(CC4OC5O[C@]6(C)CC[C@H]7[C@H](C)CC[C@@H]([C@H]4C)C57OO6)CO3)OC3O[C@]4(C)CCC1C32OO4` (stereo partly specified), the IC50 in [1] came out at 2.8 nM.

In turn, `C[C@H]1[C@@H](CC(O)(CO)C[C@H]2O[C@@H]3O[C@]4(C)CC[C@H]5[C@H](C)CC[C@@H]([C@H]2C)[C@@]35OO4)O[C@@H]2O[C@]3(C)CC[C@H]4[C@H](C)CC[C@@H]1[C@@]24OO3` (stereo partly specified) yielded an IC50 in test [1] of 0.59 nM.

In test [1], `C[C@@H]1CC[C@H]2[C@@H](C)C(CC(COC(=O)c3ccncc3)CC3OC4O[C@]5(C)CC[C@H]6[C@H](C)CC[C@@H]([C@H]3C)C46OO5)OC3O[C@]4(C)CCC1C32OO4` (stereo partly specified) yielded an IC50 of 1.7 nM.

In general, ED50 refers to the dose at which the effect has come halfway, by size or by number of responders. A lower ED50 goes with an effect at a small dose. As for `C[C@@H]1CC[C@H]2[C@@H](C)C(CC(COC(=O)CCC(=O)O)CC3OC4O[C@]5(C)CC[C@H]6[C@H](C)CC[C@@H]([C@H]3C)C46OO5)OC3O[C@]4(C)CCC1C32OO4` (stereo partly specified), the Parasite suppression came out at 79.2% in [2] and 81% in [5]. In addition, the results for the ED50 in [3] and in test [4] were 9 mg/kg/day and 2.2 mg/kg/day, respectively. Besides, the figures for the ED90 in [3] and in test [4] were 15 mg/kg/day and 6.3 mg/kg/day, respectively. For the same compound, it took 2 nM to reach half-maximal inhibition in [1] (IC50).

In the case of `C[C@@H]1CC[C@H]2[C@@H](C)C(CC(O)(CC3OC4O[C@]5(C)CC[C@H]6[C@H](C)CC[C@@H]([C@H]3C)C46OO5)CS(=O)(=O)c3ccc(C(=O)O)cc3)OC3O[C@]4(C)CCC1C32OO4` (stereo partly specified), the Parasite suppression was 46.1% in test [2] and 83.4% in test [5]. In addition, the results for the ED50 in [3] and in test [4] were 7.5 mg/kg/day and 2.7 mg/kg/day, respectively. Also, the ED90 turned out to be 35 mg/kg/day in [3] and 10 mg/kg/day in test [4]. The concentration for half-maximal inhibition (IC50) in test [1] came to 2.4 nM.

Regarding `C[C@@H]1CC[C@H]2[C@@H](C)C(CC(CO)CC3OC4O[C@]5(C)CC[C@H]6[C@H](C)CC[C@@H]([C@H]3C)C46OO5)OC3O[C@]4(C)CCC1C32OO4` (stereo partly specified), the IC50 in test [1] amounted to 0.87 nM.

`C[C@@H]1CC[C@H]2[C@@H](C)C(CC(O)(CC3OC4O[C@]5(C)CC[C@H]6[C@H](C)CC[C@@H]([C@H]3C)C46OO5)c3ccc(C(=O)O)cc3)OC3O[C@]4(C)CCC1C32OO4` (stereo partly specified) showed an IC50 in test [1] of 2.1 nM.

As for `C[C@@H]1[C@H](OCc2ccc(C(=O)O)cc2)O[C@@H]2O[C@@]3(C)CC[C@@H]4[C@@H](C)CC[C@@H]1[C@]24OO3` (stereo in doubt) [ARTELINIC ACID], the Parasite suppression in test [6] turned out to be 42.4%; in [7], 54.7%. Also, the ED50 amounted to 5.6 mg/kg/day in test [8] and 11 mg/kg/day in [9]. The values for the ED90 in test [8] and in test [9] were 43 mg/kg/day and 25 mg/kg/day, respectively.

Compound `C[C@@H]1CC[C@H]2[C@@H](C)C(=O)O[C@@H]3O[C@@]4(C)CC[C@@H]1[C@]32OO4` [ARTEMISININ] gave an IC50 in test [1] of 9 nM.

`C[C@H]1[C@H](OC(=O)CCC(=O)[O-])O[C@@H]2O[C@@]3(C)CC[C@H]4[C@H](C)CC[C@@H]1[C@@]24OO3.[Na+]` [SODIUM ARESUNATE]: the ED50 in test [10] worked out at 5.5 mg/kg/day; in [11], 10 mg/kg/day. Besides, the results for the ED90 in test [10] and in test [11] were 70 mg/kg/day and 39 mg/kg/day, respectively. In addition, the Parasite suppression was 50.9% in [12] and 52.8% in test [13].

In the case of `C[C@@H]1CC[C@H]2[C@@H](C)C(CC(O)(COC(=O)CCC(=O)O)CC3OC4O[C@]5(C)CC[C@H]6[C@H](C)CC[C@@H]([C@H]3C)C46OO5)OC3O[C@]4(C)CCC1C32OO4` (stereo partly specified) [TERTIARY ALCOHOL PRIMARY SUCCINATEESTER], the Parasite suppression in [2] was determined as 55.4%; in test [5], 83.4%. Moreover, the ED50 in test [3] stood at 4.8 mg/kg/day; in test [4] it was 2.4 mg/kg/day. For the same compound, the ED90 in test [3] is 34 mg/kg/day; in [4] it was 11 mg/kg/day. In test [1], this compound had an IC50 of 3 nM.

The record behind these values is ChEMBL document CHEMBL1136720, “Orally active, antimalarial, anticancer, artemisinin-derived trioxane dimers with high stability and efficacy” (J Med Chem, 2003).
